Assay results pooled from the literature.
Tested at: 1 µM
MET M1250T: Hepatocyte growth factor receptor (MET, Homo sapiens, UniProt P08581, M1250T)
MET: Hepatocyte growth factor receptor (MET, Homo sapiens, UniProt P08581)
MET Y1235D: Hepatocyte growth factor receptor (MET, Homo sapiens, UniProt P08581, Y1235D)

| Compound | target | test | remaining binding [%] |
| --- | --- | --- | --- |
| CN(C)C(=O)Cn1cc(-c2nc(C3(c4ccc(-c5cnc(N)nc5)cc4)CC3)no2)cn1 | MET M1250T | cell-free assay, competition with immobilised ligand | 100 |
| CCN1CCN(Cc2ccc(C(=O)Nc3ccc(C)c(Oc4ccc5c(c4)CC(=O)N5)c3)cc2C(F)(F)F)CC1 | MET | binding, competition with immobilised ligand | 100 |
| O=C(Nc1c[nH]nc1C(=O)NC1CCNCC1)c1cc(F)cc(F)c1 | MET M1250T | binding, competition with immobilised ligand | 100 |
| N[C@@H]1CCN(c2nccc(-c3cnn4ncccc34)n2)C1 | MET M1250T | binding | 100 |
| CC(=O)Nc1c(C(C)=O)c(=O)n(C)c2nc(-c3ccc(Cl)cc3Cl)c(-c3ccc(Cl)cc3)cc12 | MET | cell-free assay, competition with immobilised ligand | 100 |
| O=C(NCCCN1CCOCC1)c1ccc(Nc2ncc(Cl)c(-c3ccc(Cl)s3)n2)cc1 | MET M1250T | binding, competition with immobilised ligand | 13 |
| CC(=O)N1CCC(c2ccc(C(=O)NC3=NCCN3)cc2C(F)(F)F)CC1 | MET M1250T | cell-free assay, competition with immobilised ligand | 84 |
| CN(CCCC(F)(F)F)c1nccc(-c2cnn3ncccc23)n1 | MET | binding | 100 |
| CNC(=O)[C@@H]1CC[C@@H](n2c(-c3ccc4cnccc4c3)nc3ccc(C(=O)NCc4cccc(C(N)=O)c4)cc32)C1 | MET M1250T | binding, competition with immobilised ligand | 100 |
| C[C@H](NC(=O)c1cnc2n1[C@](C)(Cc1ccc(C#N)cc1)C(=O)N2c1cc(Cl)c(F)c(Cl)c1)C(=O)NC1(c2ccccn2)CC1 | MET | cell-free assay, competition with immobilised ligand | 100 |
| COc1ccnn2ncc(-c3ccnc(N(C)C)n3)c12 | MET | binding | 92 |
| O=C(NC[C@@H]1[C@H]2CN(C(=O)OCc3cc(C(F)(F)F)cc(C(F)(F)F)c3)C[C@@H]12)c1ccc2[nH]nnc2c1 | MET M1250T | cell-free assay, competition with immobilised ligand | 100 |
| C[C@@H]1CCN(c2nccc(-c3cnn4ncccc34)n2)C1 | MET Y1235D | binding | 79 |
| O=C(c1ccc(Nc2nccc(-c3cc4ccccc4s3)n2)cc1)N1CCC(N2CCCC2)CC1 | MET Y1235D | binding, competition with immobilised ligand | 85 |
| CN(C)c1nccc(-c2cnn3ncccc23)n1 | MET Y1235D | binding | 90 |
| COc1cnc(Nc2cccc(S(N)(=O)=O)c2)nc1N1CCN(c2ccccc2)CC1 | MET Y1235D | binding, competition with immobilised ligand | 100 |
| F[C@@H]1CCN(c2nccc(-c3cnn4ncccc34)n2)C1 | MET | binding | 90 |
| O=C(NCCCN1CCOCC1)c1ccc(Nc2nccc(-c3cc4ccccc4s3)n2)cc1 | MET | binding, competition with immobilised ligand | 100 |
